From PubChem BioAssay
CHOP inh: inhibitors of CHOP promoter induction, primary screen, cell-based, unfolded protein response, luciferase reporter; CHO-K1 CHOP-promoter luciferase, tunicamycin-induced, 15-18 h; inhibition, % at 10 µM; 220,000 tested, 3.8% active;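 active = compounds that reduced the stress-induced luciferase reporter signal by more than about 70% of percent inhibition, limit read from the data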
697 NFkB inh: inhibitors of PMA/ionomycin-induced NF-kB reporter, 697 cells, primary screen, B-cell NF-kB inhibitor project, cell-based, luminescence, uHTS; 697 B-cell NF-kB luciferase reporter, 16 h; inhibition, % at 4 µM; 330,000 tested, 0.33% active; AID 435022, 2010; in the data active = inhibition above about 35%
Gli-Sufu antag: Gli-Sufu pathway antagonists, primary screen, luciferase luminescence, Sufu-KO-LIGHT cells, uHTS. Sufu-KO-LIGHT fibroblasts, Gli luciferase reporter luminescence. inhibition, % at 5 µM. 340,000 tested, 0.74% active. AID 588413, 2011;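 active = inhibition above about 55%, limit read from the data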
CHOP UPR activ: activators of apoptotic CHOP UPR arm, primary screen, cell-based, CHO-CHOP luciferase reporter, luminescence, uHTS; UPR activation; percent of tunicamycin response over DMSO baseline; activation, % at 10 µM; 330,000 tested, 0.34% active; AID 449763, 2010;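 active = at 10 µM dose, activation of 40% or more, normalized to positive control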
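Test system: CHO CHOP reporter cells. Input: 500 CHO-CHOP cells per well. Medium: F12 with 10% FBS. Technique: luciferase luminescence. Measure: percent activation relative to tunicamycin control. Dosing: 10 µM compound, 0.5% DMSO. Timing: 16-18 h cell attachment, then 6 h compound exposure, 37 °C.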
XBP1 UPR activ: activators of adaptive XBP1 UPR arm, primary screen, cell-based, CHO-XBP1 luciferase reporter, luminescence, uHTS. IRE1-XBP1 UPR activation; percent of tunicamycin response, DMSO as zero. activation, % at 20 µM. 330,000 tested, 0.33% active;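 active = versus positive control, 20 µM dose yields 30% or more activation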
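Material: CHO-XBP1 cells stably carrying IRE1-XBP1-driven luciferase reporter / Amount: 1000 cells per well / Compound: 20 µM, 1% DMSO / Times: 6 h treatment, 37 °C / Detection: luciferase luminescence / Measure: % activation of reporter signal versus tunicamycin and DMSO controls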
Jurkat NFkB inh: inhibitors of induced NF-kB luciferase reporter, primary screen, TCR NF-kB activation inhibitor project, cell-based, luminescence, uHTS; Jurkat, PMA/ionomycin-induced NF-kB luciferase reporter; inhibition, % at 4 µM; 330,000 tested, 0.53% active; in the data active = inhibition above about 50%
CHOP inh conf: retest of CHOP induction inhibitors, confirmation, cell-based. shares compounds with CHOP inh. CHO-CHOP promoter luciferase reporter, tunicamycin-induced, luminescence. 2,100 tested, 45% active. inhibition, % at 10 µM;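 active = mean of three repeat readings of reporter signal inhibition above a set limit, cut at about 70% in these data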
Hits are given with their value; – = inactive; · = no result given. In the library only some 3.9% were active in any assay of this set; here they are far more common.

SMILES	CHOP inh	697 NFkB inh	Gli-Sufu antag	CHOP UPR activ	XBP1 UPR activ	Jurkat NFkB inh	CHOP inh conf
COc1ccc(NS(=O)(=O)c2ccc(O)c(NC(=O)c3cc4c(C)nn(-c5ccc(F)cc5)c4s3)c2)cc1	108.2	–	–	–	–	–	114.8
O=C(OCn1ncc(Cl)c(Cl)c1=O)c1ccc(F)cc1	107	–	·	–	–	–	123
Cc1[nH]c2ccccc2c1/C=N/NC(=O)c1cccs1	–	–	–	–	–	–	·
CC1CCC(CN2C(Nc3ccccc3)=NC[C@@H]2Cc2ccccc2)CC1 (some centres not stated)	·	–	–	–	–	–	·
C=C1c2ccccc2O[C@H](C(=O)OCC)[C@H]1OC	·	–	–	–	–	·	·
Cc1cccc(Nc2nc(N)c([N+](=O)[O-])c(N3CC(C)CC(C)C3)n2)c1 (configuration not stated)	103	–	–	–	–	–	118
CN(CCCC[C@H](CNCc1ccc(-c2ccccc2)cc1)N1C[C@H](c2ccccc2)N(CCc2ccc(Cl)c(Cl)c2)C(=O)C1=O)Cc1ccc(-c2ccccc2)cc1	107	·	·	·	·	·	112
CCc1ccc2c(c1)/C(=C/C(=O)c1cccs1)C(=O)N2	109	–	–	–	–	–	–
O=C(CSc1nc2ccsc2c(=O)n1CC1CCC(C(=O)O)CC1)c1ccc(Cl)cc1 (configuration not stated)	102	–	–	–	–	–	–
CCC(=O)c1ccc(OCC(=O)Nc2cccc(S(=O)(=O)N3CCCCCC3)c2)cc1	·	–	–	–	–	–	·
COc1cc(C2c3cc4c(cc3C(O)C3COCC23)OCO4)cc(OC)c1OC (configuration not stated)	·	·	–	·	·	·	·
Cc1cccc(C(=O)N2CCN(CCNC(=O)C(=O)Nc3ccc(F)cc3)CC2)c1	·	–	–	–	–	–	·
Cc1ccc(OCCOc2ccc(Br)cc2/C=N\NC(N)=O)cc1	103	–	–	–	–	–	–
O=C(CSC1=NS(=O)(=O)c2ccccc21)Nc1ccccc1	106.3	–	–	–	–	–	–
COc1cccc(/C=N/Nc2nnc3c(n2)[nH]c2ccccc23)c1OC	–	–	–	–	–	–	·
CCN(CC)S(=O)(=O)c1cccc(NC(=O)Nc2cccc(C(F)(F)F)c2)c1	99.9	–	–	–	–	–	124.0
CC(C)(C)C(=O)NC(NC(=S)Nc1sc2c(c1C#N)CCCC2)C(Cl)(Cl)Cl (configuration not stated)	97	–	–	–	–	–	74
C/C(CCc1ccc2c(c1)OCO2)=N\N=C(/N)SC1CC(=O)N(c2ccc(Cl)cc2)C1=O (configuration not stated)	97.2	–	–	–	–	–	–
c1ccc(CN2CCC(Nc3nc(-c4ccccc4)nc4ccccc34)CC2)cc1	102.3	–	–	–	–	–	–
CC(C)CNS(=O)(=O)c1cc2c3c(c1)CCC(=O)N3CCC2	·	–	–	–	–	–	·
Cc1ccc(C(=O)N/C(=C\c2ccc(Br)cc2)c2nc(=S)[nH][nH]2)cc1	107.8	–	–	–	–	–	121.6
COc1ccc2cc(C(=O)N3CCN(c4ccccc4F)CC3)[nH]c2c1	·	–	·	–	–	–	·
N/C(=N\N=C\c1ccc2c(c1)OCO2)SC1CC(=O)N(c2ccc(C(=O)O)cc2)C1=O (configuration not stated)	–	–	–	–	–	–	·
CC(C)CC(=O)Nc1cccc2c1C(=O)N(c1ccccc1)C2=O	–	–	–	–	–	–	·
O=C(CNC1CCCCCC1)Nc1ccccc1N1CCCCC1	97.6	–	–	–	–	–	93.9
SMILES	CHOP inh	697 NFkB inh	Gli-Sufu antag	CHOP UPR activ	XBP1 UPR activ	Jurkat NFkB inh	CHOP inh conf
CCOC(=O)CC1(NC(=O)C2CCC(=O)N(Cc3ccccc3OC)C2)CCCCC1 (configuration not stated)	·	–	–	–	–	–	·
O=C(Nc1cccc(Cl)c1)NC1(C(=O)NCc2cccs2)CCCCC1	104.0	–	–	–	–	–	–
CCOC(=O)C1=C(c2ccccc2)OC(N)=C(C#N)C1C1CCCCC1 (configuration not stated)	109.1	–	–	–	–	–	–
Cc1cccc(OCc2nc(C#N)c(NCc3ccc4c(c3)OCO4)o2)c1	–	–	–	–	–	–	·
O=C1CC(NS(=O)(=O)c2ccc([N+](=O)[O-])cc2)CN1c1ccc(Cl)cc1 (configuration not stated)	·	–	–	–	–	–	·
CC1(c2ccccc2)CC(C)(C)N2C(=O)/C(=C3\SC(=S)NC3=O)c3cccc1c32 (configuration not stated)	97.2	·	–	·	·	·	81.6
CCCCCCCNC(=O)CN1N=C(c2ccc(C)cc2)CCC1=O	·	–	–	–	–	–	·
Cc1ccc2oc(-c3cccc(NC(=O)Cc4cccs4)c3)nc2c1	97.7	–	–	–	–	–	–
CCCCN1/C(=C/c2cccc[n+]2C)Sc2cc(NC(C)=O)ccc21	·	–	–	–	–	–	·
S=C(Nc1ccc(Cl)c(Cl)c1)NC1CCCCC1	103	–	–	–	–	–	–
CN(C(=O)COC(=O)CNC(=O)c1ccc2ccccc2c1)c1c(N)n(Cc2ccccc2)c(=O)[nH]c1=O	·	–	–	–	–	–	·
O=S(=O)(/N=C(/Sc1ccccc1)c1ccccc1)c1ccccc1	112	–	–	–	–	–	–
COc1ccc(OCCCC(=O)OCC(=O)NNC(=O)c2ccc([N+](=O)[O-])cc2)cc1	·	–	–	–	–	–	·
CC(C)Cn1c(N)c(C(=O)COC(=O)C2CCCCC2)c(=O)n(C)c1=O	99.7	–	–	–	–	–	77.8
Cc1sc(-c2ccncc2)nc1OC(=O)c1cc(Cl)cc(Cl)c1	104	–	–	–	–	–	–
COc1ccc(N2CCN(Cc3cc(=O)oc4cc(C)c(Cl)cc34)CC2)cc1	96	–	–	–	–	–	–
CCCCCCCN1CCC(=O)N([C@H](CO)c2ccccc2)CC1	·	–	–	–	–	–	·
O=C(Nc1ccc(-c2nc3ccccc3o2)cc1)c1ccc(N2CCOCC2)c([N+](=O)[O-])c1	101.0	–	·	–	–	–	114.3
COc1ccc(CCN(C)C(=O)c2cccc(S(=O)(=O)N3CCN(c4ccc(F)cc4)CC3)c2)cc1OC	·	·	–	·	·	·	·
CC[C@]12c3[nH]c4ccccc4c3CCN1C(=O)C(CC(=O)NCCC1=CCCCC1)C[C@@H]2C(=O)N1CCN(C(=O)C2CC2)CC1 (some centres not stated)	·	–	–	–	–	–	·
COC(=O)c1[nH]c2ccc(C)cc2c1NC(=O)CN1CCc2cc(OC)c(OC)cc2C1	–	–	–	–	–	–	·
